The molecules below were run against Protein-S-isoprenylcysteine O-methyltransferase (Homo sapiens, UniProt O60725) (assay: Inhibition of ICMT expressed in Sf9 cells).
How it was run: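 Sf9 membranes carrying ICMT added to start reactions with biotin-S-farnesyl L-cysteine and [3H]AdoMet in 100 mM Hepes pH 7.4, 5 mM MgCl2; 37 °C, 20 min; stopped with 10% Tween 20. [3H]methyl on substrate captured on streptavidin beads overnight at 4 °C, washed in phosphate-buffered NaCl, scintillation counted.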

Chain of Protein-S-isoprenylcysteine O-methyltransferase (O60725 whole entry): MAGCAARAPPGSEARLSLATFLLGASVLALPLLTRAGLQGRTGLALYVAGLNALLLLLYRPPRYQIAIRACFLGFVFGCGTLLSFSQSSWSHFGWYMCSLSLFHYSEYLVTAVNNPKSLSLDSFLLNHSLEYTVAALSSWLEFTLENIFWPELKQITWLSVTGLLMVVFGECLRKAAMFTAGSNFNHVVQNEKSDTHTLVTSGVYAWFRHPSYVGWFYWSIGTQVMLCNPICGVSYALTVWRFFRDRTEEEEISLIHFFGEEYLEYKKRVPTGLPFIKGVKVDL

Row | Structure (SMILES) | IC50 [µM]
1 | NC(=O)Cc1cn(CCCOc2ccccc2)c2ccc(-c3ccc(Oc4ccccc4)cc3)cc12 | 100
2 | NC(=O)Cc1cn(Cc2ccc3ccccc3c2)c2ccc(-c3ccc(Oc4ccccc4)cc3)cc12 | 100
3 | NC(=O)Cc1cn(CC2CC2)c2ccc(-c3cccc(F)c3)cc12 | 14.8
4 | Cc1ccc(-c2ccc3c(c2)c(CC(N)=O)cn3CC(C)C)cc1 | 9.77
5 | NC(=O)Cc1cn(CCCOc2ccccc2)c2ccc(-c3cccc(F)c3)cc12 | 100
6 | CCOc1cccc(-c2ccc3c(c2)c(CC(N)=O)cn3CC2CC2)c1 | 6.46
7 | CCCCCCCCn1cc(CC(N)=O)c2cc(-c3ccc(C)cc3)ccc21 | 10.7
8 | Cc1cccc(-c2ccc3c(c2)c(CC(N)=O)cn3CCCOc2ccccc2)c1 | 100
9 | CCCCCCn1cc(CC(N)=O)c2cc(-c3ccc(C)cc3)ccc21 | 7.41
10 | NC(=O)Cc1cn(Cc2ccccc2)c2ccc(-c3cccc(F)c3)cc12 | 10.7
11 | CCOc1cccc(-c2ccc3c(c2)c(CC(N)=O)cn3Cc2ccc3ccccc3c2)c1 | 8.32
12 | CCCCCCn1cc(CC(N)=O)c2cc(-c3ccc(Oc4ccccc4)cc3)ccc21 | 100
13 | Cc1cccc(-c2ccc3c(c2)c(CC(N)=O)cn3Cc2ccc3ccccc3c2)c1 | 17.4
14 | CCOc1cccc(-c2ccc3c(c2)c(CC(N)=O)cn3Cc2ccc(C(C)(C)C)cc2)c1 | 12.6
15 | NC(=O)Cc1cn(Cc2ccccc2)c2ccc(-c3ccc(F)c(Cl)c3)cc12 | 10.5
16 | CCCCCCn1cc(CC(N)=O)c2cc(-c3cccc(C)c3)ccc21 | 7.41
17 | CCOc1cccc(-c2ccc3[nH]cc(CC(N)=O)c3c2)c1 | 100
18 | COc1ccccc1-c1ccc2[nH]cc(CC(N)=O)c2c1 | 100
19 | CC(C)Cn1cc(CC(N)=O)c2cc(-c3ccc(F)c(Cl)c3)ccc21 | 9.12
20 | NC(=O)Cc1cn(CCCOc2ccccc2)c2ccc(-c3cc(C(F)(F)F)cc(C(F)(F)F)c3)cc12 | 100

Row | Structure (SMILES) | IC50 [µM]
21 | CCOc1cccc(-c2ccc3c(c2)c(CC(N)=O)cn3CC(C)C)c1 | 6.17
22 | COc1ccccc1-c1ccc2c(c1)c(CC(N)=O)cn2CC1CC1 | 16.2
23 | NC(=O)Cc1cn(CC2CC2)c2ccc(-c3cc(C(F)(F)F)cc(C(F)(F)F)c3)cc12 | 100
24 | Cc1ccc(-c2ccc3[nH]cc(CC(N)=O)c3c2)cc1 | 100
25 | CCCCCCCCn1cc(CC(N)=O)c2cc(-c3ccccc3OC)ccc21 | 6.03
26 | NC(=O)Cc1cn(Cc2cccc(C(F)(F)F)c2)c2ccc(-c3ccc(F)c(Cl)c3)cc12 | 6.17
27 | NC(=O)Cc1cn(Cc2cccc(C(F)(F)F)c2)c2ccc(-c3cc(C(F)(F)F)cc(C(F)(F)F)c3)cc12 | 100
28 | NC(=O)Cc1c[nH]c2ccc(-c3cccc(F)c3)cc12 | 39.8
29 | CC(C)Cn1cc(CC(N)=O)c2cc(-c3cccc(F)c3)ccc21 | 3.72
30 | COc1ccccc1-c1ccc2c(c1)c(CC(N)=O)cn2CC(C)C | 21.9
31 | CC(C)(C)c1ccc(Cn2cc(CC(N)=O)c3cc(-c4ccc(F)c(Cl)c4)ccc32)cc1 | 7.59
32 | CC(C)Cn1cc(CC(N)=O)c2cc(-c3cc(C(F)(F)F)cc(C(F)(F)F)c3)ccc21 | 25.7
33 | NC(=O)Cc1cn(Cc2ccc3ccccc3c2)c2ccc(-c3cc(C(F)(F)F)cc(C(F)(F)F)c3)cc12 | 100
34 | Cc1ccc(-c2ccc3c(c2)c(CC(N)=O)cn3Cc2ccc3ccccc3c2)cc1 | 19.5
35 | CCCCCCn1cc(CC(N)=O)c2cc(-c3cccc(F)c3)ccc21 | 12.9
36 | NC(=O)Cc1c[nH]c2ccc(-c3cc(C(F)(F)F)cc(C(F)(F)F)c3)cc12 | 100
37 | CCCCCCCCn1cc(CC(N)=O)c2cc(-c3cc(C(F)(F)F)cc(C(F)(F)F)c3)ccc21 | 37.2
38 | CCOc1cccc(-c2ccc3c(c2)c(CC(N)=O)cn3Cc2cccc(C(F)(F)F)c2)c1 | 4.9
39 | CCCCCCn1cc(CC(N)=O)c2cc(-c3ccc(F)c(Cl)c3)ccc21 | 9.33
40 | COc1ccccc1-c1ccc2c(c1)c(CC(N)=O)cn2Cc1ccccc1 | 13.2

Row | Structure (SMILES) | IC50 [µM]
41 | CCCCCCn1cc(CC(N)=O)c2cc(-c3ccccc3OC)ccc21 | 8.13
42 | CC(C)(C)c1ccc(Cn2cc(CC(N)=O)c3cc(-c4cc(C(F)(F)F)cc(C(F)(F)F)c4)ccc32)cc1 | 29.5
43 | NC(=O)Cc1c[nH]c2ccc(-c3ccc(F)c(Cl)c3)cc12 | 100
44 | Cc1ccc(-c2ccc3c(c2)c(CC(N)=O)cn3Cc2cccc(C(F)(F)F)c2)cc1 | 6.46
45 | COc1ccccc1-c1ccc2c(c1)c(CC(N)=O)cn2Cc1cccc(C(F)(F)F)c1 | 6.17
46 | Cc1cccc(-c2ccc3c(c2)c(CC(N)=O)cn3Cc2ccccc2)c1 | 6.46
47 | COc1ccccc1-c1ccc2c(c1)c(CC(N)=O)cn2CCCOc1ccccc1 | 100
48 | CCCCCCCCn1cc(CC(N)=O)c2cc(-c3ccc(F)c(Cl)c3)ccc21 | 7.08
49 | CC(C)(C)c1ccc(Cn2cc(CC(N)=O)c3cc(-c4cccc(F)c4)ccc32)cc1 | 5.01
50 | NC(=O)Cc1cn(Cc2cccc(C(F)(F)F)c2)c2ccc(-c3ccc(Oc4ccccc4)cc3)cc12 | 100
51 | CCCCCCCCn1cc(CC(N)=O)c2cc(-c3cccc(OCC)c3)ccc21 | 2.19
52 | NC(=O)Cc1cn(Cc2cccc(C(F)(F)F)c2)c2ccc(-c3cccc(F)c3)cc12 | 5.75
53 | Cc1cccc(-c2ccc3c(c2)c(CC(N)=O)cn3CC(C)C)c1 | 15.8
54 | Cc1cccc(-c2ccc3c(c2)c(CC(N)=O)cn3Cc2cccc(C(F)(F)F)c2)c1 | 7.94
55 | NC(=O)Cc1cn(CC2CC2)c2ccc(-c3ccc(F)c(Cl)c3)cc12 | 5.75
56 | Cc1cccc(-c2ccc3c(c2)c(CC(N)=O)cn3CC2CC2)c1 | 9.12
57 | CCCCCCn1cc(CC(N)=O)c2cc(-c3cccc(OCC)c3)ccc21 | 6.61
58 | Cc1cccc(-c2ccc3[nH]cc(CC(N)=O)c3c2)c1 | 100
59 | NC(=O)Cc1cn(CC2CC2)c2ccc(-c3ccc(Oc4ccccc4)cc3)cc12 | 100
60 | CCCCCCCCn1cc(CC(N)=O)c2cc(-c3cccc(F)c3)ccc21 | 2.4

Reference: ChEMBL document CHEMBL1139053, “Quantitative structure-activity relationship (QSAR) of indoloacetamides as inhibitors of human isoprenylcysteine carboxyl methyltransferase” (Bioorg Med Chem Lett, 2007)
